We go through seven molecules from ChEMBL document CHEMBL1177882, “Novel bisstyryl derivatives of bakuchiol: targeting oral cavity pathogens” (2010).

The MBC is the lowest tested concentration that kills the bacteria rather than only halting them. By MIC is commonly meant the lowest concentration found to suppress growth. A higher MIC goes with weaker potency.

≈ marks a conversion by molar mass, not a printed value. Calls of active or inactive are those of the source. The rule behind the calls is not given here.

Test [1] has as its system Streptococcus sanguinis. The test can be described thus: Antibacterial activity against Streptococcus sanguinis ATCC 10556 after 48 hrs by broth microdilution method. The test is classed as functional. To be noted: ATCC 10556, 48 h. On the technique in general: In broth dilution the organism is exposed to a series of concentrations in liquid medium.
The next test has as its system Fusobacterium nucleatum. The test can be described thus: Antibacterial activity against Fusobacterium nucleatum ATCC 10953 after 48 hrs by broth microdilution method. The test is classed as functional. To be noted: ATCC 10953, 48 h. In outline: (§1)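 Broth microdilution MIC for obligate anaerobes, run in their growth media (Wilkins–Chalgren for F. nucleatum and P. intermedia; supplemented Todd Hewitt broth for P. gingivalis). Inoculum suspended in Brucella broth, final 5 × 10^6 cfu/ml. Twofold dilutions, final 0.12–128 µg/ml. Incubated anaerobically (90% N2/5% H2/5% CO2) at 37 °C for 48 h; MIC is the lowest concentration without turbidity.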

The subject of test [2] is Streptococcus mutans. The test can be described thus: Antibacterial activity against Streptococcus mutans ATCC 25175 after 48 hrs by broth microdilution method. The test is classed as functional. To be noted: ATCC 25175, 48 h.
Test [3] deals with Streptococcus sanguinis. The test can be described thus: Antibacterial activity against Streptococcus sanguinis ATCC 10556 after 24 hrs by broth microdilution method. To be noted: ATCC 10556, 24 h.
Test [4] concerns Streptococcus mutans. The test can be described thus: Antibacterial activity against Streptococcus mutans ATCC 25175 assessed as increase of cell membrane permeability at 2 time MIC after 60 mins propidium iodide staining by flow cytometry. The test is classed as functional, organism-based. In outline: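 Overnight BHI culture of S. mutans washed into 50 mmol/l sodium phosphate pH 7.1 (~1 × 10^9 cfu/ml), diluted 1:20 into buffer with compound at 2 × MIC. Incubated 60 min at room temperature; aliquots diluted in buffer and stained with propidium iodide at 10 µg/ml final on ice. The percentage of PI-stained cells was measured by flow cytometry.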

The test system of the next test is Porphyromonas gingivalis. The test can be described thus: Antibacterial activity against Porphyromonas gingivalis ATCC 33277 after 48 hrs by broth microdilution method. To be noted: ATCC 33277, 48 h. The class given is functional. In outline:
as §1

Test [5] has as its system Actinomyces viscosus. The test can be described thus: Antibacterial activity against Actinomyces viscosus ATCC 15987 after 48 hrs by broth microdilution method. The class given is functional. To be noted: ATCC 15987, 48 h.
Test [6] concerns Streptococcus mutans. The test can be described thus: Antibacterial activity against Streptococcus mutans ATCC 25175 after 24 hrs by broth microdilution method. To be noted: ATCC 25175, 24 h.
For the next test, the system named is Prevotella intermedia. The test can be described thus: Antibacterial activity against Prevotella intermedia ATCC 25611 after 48 hrs by broth microdilution method. The class given is functional. To be noted: ATCC 25611, 48 h. In outline: as §1
Test [7] concerns Streptococcus mutans. Put plainly: Antibacterial activity against Streptococcus mutans ATCC 25175 assessed as 280 nm absorbing material release at 2 time MIC after 60 mins by spectrophotometric analysis. The test is classed as functional, organism-based. The method, boiled down: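 S. mutans prepared in 50 mmol/l phosphate pH 7.1 (~1 × 10^9 cfu/ml) was exposed to compound at 2 × MIC for 60 min at 37 °C. Supernatant taken after centrifugation (10,000 g, 10 min) and read at A280. Release is expressed as % of a total-release control made by lysozyme treatment (100 µg/ml, 60 min, 37 °C) plus sonication.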

Test [8] relates to Streptococcus mutans. Put plainly: Antibacterial activity against Streptococcus mutans ATCC 25175 assessed as inhibition of biofilm formation after 18 hrs. The test is classed as functional. In outline: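 Single-species S. mutans biofilm grown in flat-bottom polystyrene wells, BHI with 2% sucrose, 6 × 10^7 cfu/ml final, compound twofold 0.12–128 µg/ml, 18 h at 37 °C in 5% CO2. Wells rinsed with PBS pH 7.2, methanol-fixed, stained with 0.1% crystal violet, eluted in 95% ethanol, A595 read. % inhibition relative to untreated control; MBIC50 is the lowest concentration giving ≥50% inhibition.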

Test [9] relates to Streptococcus mutans. The test can be described thus: Antibacterial activity against Streptococcus mutans ATCC 25175 assessed as decrease in cell viability at 2 time MIC after 60 mins by serial dilution method relative to control. The test is classed as functional. In outline: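 S. mutans suspension from an 18 h culture (~1 × 10^9 cfu/ml) diluted 1:20 into phosphate buffer containing compound at 2 × MIC. Incubated 60 min at 37 °C, then serially diluted in saline and plated on BHI agar. Colonies counted after 48 h at 37 °C in 5% CO2; viability given as CFU/ml relative to untreated cells.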

Test [10] has as its system Actinomyces viscosus. Put plainly: Antibacterial activity against Actinomyces viscosus ATCC 15987 after 24 hrs by broth microdilution method. To be noted: ATCC 15987, 24 h.

With `CC(C)=CCCC(C)(/C=C/c1ccc(O)cc1)/C=C/c1ccc(O)cc1`, the MBC with Streptococcus sanguinis [1] is 1 µg/mL (≈ 2.87 µM); against Fusobacterium nucleatum, over 128 µg/mL; in the test on Streptococcus mutans [2], 1 µg/mL (≈ 2.87 µM); against Porphyromonas gingivalis, 1 µg/mL (≈ 2.87 µM); in the test with Actinomyces viscosus [5] it was 1 µg/mL (≈ 2.87 µM); in the test with Prevotella intermedia it was 1 µg/mL (≈ 2.87 µM). The MIC is over 128 µg/mL against Fusobacterium nucleatum; 0.25 µg/mL (≈ 0.717 µM) against Streptococcus sanguinis [3]; 0.25 µg/mL (≈ 0.717 µM) in the test with Porphyromonas gingivalis; 0.5 µg/mL (≈ 1.43 µM) against Streptococcus mutans [6]; 0.25 µg/mL (≈ 0.717 µM) against Prevotella intermedia; 0.5 µg/mL (≈ 1.43 µM) in the test with Actinomyces viscosus [10]. Moreover, the result in the test on Streptococcus mutans [4] and with Streptococcus mutans [7] was Active. Also, in the test on Streptococcus mutans [8], the MBIC50 was found to be 1 µg/mL. Also, in the test on Streptococcus mutans [9], the Activity is on record as over 80%.

Take `COc1ccccc1/C=C/[C@@](C)(/C=C/c1ccc(O)cc1)CCC=C(C)C`: the minimal bactericidal concentration (MBC) is 4 µg/mL (≈ 11 µM) in the test on Streptococcus sanguinis [1]; 32 µg/mL (≈ 88.3 µM) against Fusobacterium nucleatum; 8 µg/mL (≈ 22.1 µM) in the test on Streptococcus mutans [2]; 2 µg/mL (≈ 5.52 µM) in the test with Porphyromonas gingivalis; 4 µg/mL (≈ 11 µM) in the test on Actinomyces viscosus [5]; 4 µg/mL (≈ 11 µM) against Prevotella intermedia. The MIC stood at 16 µg/mL (≈ 44.1 µM) against Fusobacterium nucleatum; 2 µg/mL (≈ 5.52 µM) against Streptococcus sanguinis [3]; 1 µg/mL (≈ 2.76 µM) in the test on Porphyromonas gingivalis; 4 µg/mL (≈ 11 µM) in the test with Streptococcus mutans [6]; 2 µg/mL (≈ 5.52 µM) in the test with Prevotella intermedia; 2 µg/mL (≈ 5.52 µM) with Actinomyces viscosus [10]. Also, in the test on Streptococcus mutans [8], the MBIC50 came to 8 µg/mL.

Consider `Oc1cc(Cl)ccc1Oc1ccc(Cl)cc1Cl` [TRICLOSAN], for which the MBC in the test on Streptococcus sanguinis [1] amounted to 4 µg/mL (≈ 13.8 µM); in the test on Fusobacterium nucleatum, 2 µg/mL (≈ 6.91 µM); against Streptococcus mutans [2] it was 8 µg/mL (≈ 27.6 µM); with Porphyromonas gingivalis, 2 µg/mL (≈ 6.91 µM); in the test with Actinomyces viscosus [5] it was 8 µg/mL (≈ 27.6 µM); with Prevotella intermedia it was 1 µg/mL (≈ 3.45 µM). In addition, the MIC is 2 µg/mL (≈ 6.91 µM) against Fusobacterium nucleatum; 4 µg/mL (≈ 13.8 µM) in the test with Streptococcus sanguinis [3]; 2 µg/mL (≈ 6.91 µM) in the test on Porphyromonas gingivalis; 4 µg/mL (≈ 13.8 µM) in the test with Streptococcus mutans [6]; 1 µg/mL (≈ 3.45 µM) with Prevotella intermedia; 4 µg/mL (≈ 13.8 µM) against Actinomyces viscosus [10].

Consider `CC(C)=CCC[C@@](C)(/C=C/c1ccc(N)cc1)/C=C/c1ccc(O)cc1`, for which the MBC was 4 µg/mL (≈ 11.5 µM) in the test with Streptococcus sanguinis [1]; over 128 µg/mL against Fusobacterium nucleatum; 4 µg/mL (≈ 11.5 µM) against Streptococcus mutans [2]; 2 µg/mL (≈ 5.76 µM) in the test on Porphyromonas gingivalis; 2 µg/mL (≈ 5.76 µM) against Actinomyces viscosus [5]; 4 µg/mL (≈ 11.5 µM) in the test with Prevotella intermedia. Further, the MIC in the test on Fusobacterium nucleatum was over 128 µg/mL; against Streptococcus sanguinis [3], 2 µg/mL (≈ 5.76 µM); in the test on Porphyromonas gingivalis it was 1 µg/mL (≈ 2.88 µM); in the test with Streptococcus mutans [6] it was 2 µg/mL (≈ 5.76 µM); with Prevotella intermedia, 2 µg/mL (≈ 5.76 µM); against Actinomyces viscosus [10], 2 µg/mL (≈ 5.76 µM).

Consider `C=C[C@@](C)(/C=C/c1ccc(O)cc1)CCC1OC1(C)C` (some centres undefined), for which the MBC was over 128 µg/mL against Streptococcus sanguinis [1]; over 128 µg/mL against Fusobacterium nucleatum; over 128 µg/mL in the test on Streptococcus mutans [2]; 64 µg/mL (≈ 235 µM) against Porphyromonas gingivalis; 128 µg/mL (≈ 470 µM) against Actinomyces viscosus [5]; 128 µg/mL (≈ 470 µM) against Prevotella intermedia. Besides, the minimal inhibitory concentration (MIC) with Fusobacterium nucleatum was over 128 µg/mL; with Streptococcus sanguinis [3], 128 µg/mL (≈ 470 µM); against Porphyromonas gingivalis, 32 µg/mL (≈ 117 µM); in the test with Streptococcus mutans [6], 128 µg/mL (≈ 470 µM); with Prevotella intermedia it was 64 µg/mL (≈ 235 µM); against Actinomyces viscosus [10], 64 µg/mL (≈ 235 µM).

In the case of `COc1ccc(/C=C/[C@@](C)(/C=C/c2ccc(O)cc2)CCC=C(C)C)cc1C=O`, the MBC in the test with Streptococcus sanguinis [1] is 32 µg/mL (≈ 81.9 µM); against Fusobacterium nucleatum, over 128 µg/mL; with Streptococcus mutans [2] it was 16 µg/mL (≈ 41 µM); in the test on Porphyromonas gingivalis, 2 µg/mL (≈ 5.12 µM); against Actinomyces viscosus [5], 32 µg/mL (≈ 81.9 µM); in the test on Prevotella intermedia, 32 µg/mL (≈ 81.9 µM). Besides, the MIC is over 128 µg/mL in the test with Fusobacterium nucleatum; 16 µg/mL (≈ 41 µM) in the test with Streptococcus sanguinis [3]; 2 µg/mL (≈ 5.12 µM) against Porphyromonas gingivalis; 16 µg/mL (≈ 41 µM) in the test on Streptococcus mutans [6]; 16 µg/mL (≈ 41 µM) with Prevotella intermedia; 16 µg/mL (≈ 41 µM) against Actinomyces viscosus [10].

Regarding `CCCOc1ccc(/C=C/[C@@](C)(/C=C/c2ccc(O)cc2)CCC=C(C)C)cc1Cl`, the MBC against Streptococcus sanguinis [1] was found to be 32 µg/mL (≈ 75.3 µM); in the test on Fusobacterium nucleatum it was 128 µg/mL (≈ 301 µM); in the test on Streptococcus mutans [2] it was 8 µg/mL (≈ 18.8 µM); against Porphyromonas gingivalis, 4 µg/mL (≈ 9.41 µM); against Actinomyces viscosus [5] it was 64 µg/mL (≈ 151 µM); in the test with Prevotella intermedia, 32 µg/mL (≈ 75.3 µM). Besides, the MIC turned out to be 64 µg/mL (≈ 151 µM) with Fusobacterium nucleatum; 16 µg/mL (≈ 37.6 µM) in the test with Streptococcus sanguinis [3]; 4 µg/mL (≈ 9.41 µM) in the test with Porphyromonas gingivalis; 32 µg/mL (≈ 75.3 µM) against Streptococcus mutans [6]; 16 µg/mL (≈ 37.6 µM) against Prevotella intermedia; 32 µg/mL (≈ 75.3 µM) in the test with Actinomyces viscosus [10].
